A word on the inhibition: it is how much of the control response was suppressed. High values mean strong suppression, low ones little suppression. Usually IC50 stands for the concentration that gives 50% inhibition. Higher therefore signals weaker potency.

Molecules are shown by their SMILES. Activity calls are given as the source filed them. No cut-off for these calls is given here.

In experiment [1] the target is Tyrosine-protein kinase ABL2 (Homo sapiens) (UniProt P42684). Put plainly: Inhibition of Abl2 at 20 uM after 1 hr by luminescence assay. In outline: (§1)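 Kinase incubated with substrate, test compound and ATP in a final buffer of 25 mM HEPES. Controls were staurosporine for Abl and PI103 for PI3K.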
Sequence of Tyrosine-protein kinase ABL2 (Homo sapiens) (P42684 whole entry): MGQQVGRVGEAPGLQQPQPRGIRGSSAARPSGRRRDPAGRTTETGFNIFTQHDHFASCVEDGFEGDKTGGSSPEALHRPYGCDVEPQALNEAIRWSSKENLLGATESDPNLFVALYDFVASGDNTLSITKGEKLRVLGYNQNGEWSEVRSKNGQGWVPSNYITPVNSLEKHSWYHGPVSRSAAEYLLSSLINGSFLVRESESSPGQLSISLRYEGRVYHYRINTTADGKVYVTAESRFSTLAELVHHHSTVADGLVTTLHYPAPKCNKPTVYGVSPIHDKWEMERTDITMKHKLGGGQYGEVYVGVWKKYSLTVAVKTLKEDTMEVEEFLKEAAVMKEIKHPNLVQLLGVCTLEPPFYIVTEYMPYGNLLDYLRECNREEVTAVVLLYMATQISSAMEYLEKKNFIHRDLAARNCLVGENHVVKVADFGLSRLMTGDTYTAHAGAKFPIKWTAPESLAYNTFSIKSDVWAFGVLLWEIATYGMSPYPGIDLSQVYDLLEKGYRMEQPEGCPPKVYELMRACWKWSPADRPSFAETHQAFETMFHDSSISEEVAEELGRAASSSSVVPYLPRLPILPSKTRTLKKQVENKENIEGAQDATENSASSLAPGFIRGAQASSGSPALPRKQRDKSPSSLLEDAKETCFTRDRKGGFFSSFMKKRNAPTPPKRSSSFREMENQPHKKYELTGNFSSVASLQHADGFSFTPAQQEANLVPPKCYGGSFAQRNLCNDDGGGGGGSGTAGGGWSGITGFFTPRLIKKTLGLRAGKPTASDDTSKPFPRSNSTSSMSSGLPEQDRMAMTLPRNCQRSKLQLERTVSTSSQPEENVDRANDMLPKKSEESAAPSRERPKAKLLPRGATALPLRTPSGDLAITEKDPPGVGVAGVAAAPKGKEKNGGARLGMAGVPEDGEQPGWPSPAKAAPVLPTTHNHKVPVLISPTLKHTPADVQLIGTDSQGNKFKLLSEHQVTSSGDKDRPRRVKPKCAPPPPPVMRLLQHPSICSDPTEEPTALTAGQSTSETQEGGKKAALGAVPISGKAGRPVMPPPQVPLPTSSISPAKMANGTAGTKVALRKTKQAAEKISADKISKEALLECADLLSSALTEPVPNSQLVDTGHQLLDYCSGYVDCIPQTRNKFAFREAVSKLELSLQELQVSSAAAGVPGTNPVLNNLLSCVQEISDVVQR
Experiment [2] concerns K562. Briefly: Induction of apoptosis in human K562 cells at 5 uM after 24 hrs by annexin V-FITC/propidium iodide staining by flow cytometry. In kind it is functional, cell-based. The method in brief: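 K562 cells were treated for 24 h, then untreated and treated cells were collected by centrifugation and washed twice with ice-cold PBS. Phosphatidylserine surface exposure was measured by Annexin V-FITC binding, with PI staining for membrane integrity. Read-out was flow cytometry.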
For orientation: Flow cytometry measures light scatter and fluorescence of single cells or particles in a stream.

For experiment [3], the target named is Phosphatidylinositol 4,5-bisphosphate 3-kinase catalytic subunit alpha isoform (Homo sapiens) (UniProt P42336). Put plainly: Inhibition of PI3Kalpha at 20 uM after 1 hr by luminescence assay. In outline:
as §1

In experiment [4] the test system is K562. Put plainly: Cytotoxicity against human K562 cells after 48 hrs by MTT assay. In kind it is functional, cell-based. Particulars: K562, 48 h. The method in brief:
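K562 cells grown in DMEM with 10% FBS plus penicillin and streptomycin, humidified air, 37 °C, 5% CO2. Cells seeded in 96-well plates and exposed to compounds at varying concentrations for 48 h. Viability read by MTT. IC50 derived from inhibition rates at each concentration. Values are means of three experiments.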
(In general: Tetrazolium assays rely on reduction of a dye to a coloured formazan, in cell work by metabolically active cells.)

Sequence of Phosphatidylinositol 4,5-bisphosphate 3-kinase catalytic subunit alpha isoform (Homo sapiens) (P42336 whole entry, canonical isoform): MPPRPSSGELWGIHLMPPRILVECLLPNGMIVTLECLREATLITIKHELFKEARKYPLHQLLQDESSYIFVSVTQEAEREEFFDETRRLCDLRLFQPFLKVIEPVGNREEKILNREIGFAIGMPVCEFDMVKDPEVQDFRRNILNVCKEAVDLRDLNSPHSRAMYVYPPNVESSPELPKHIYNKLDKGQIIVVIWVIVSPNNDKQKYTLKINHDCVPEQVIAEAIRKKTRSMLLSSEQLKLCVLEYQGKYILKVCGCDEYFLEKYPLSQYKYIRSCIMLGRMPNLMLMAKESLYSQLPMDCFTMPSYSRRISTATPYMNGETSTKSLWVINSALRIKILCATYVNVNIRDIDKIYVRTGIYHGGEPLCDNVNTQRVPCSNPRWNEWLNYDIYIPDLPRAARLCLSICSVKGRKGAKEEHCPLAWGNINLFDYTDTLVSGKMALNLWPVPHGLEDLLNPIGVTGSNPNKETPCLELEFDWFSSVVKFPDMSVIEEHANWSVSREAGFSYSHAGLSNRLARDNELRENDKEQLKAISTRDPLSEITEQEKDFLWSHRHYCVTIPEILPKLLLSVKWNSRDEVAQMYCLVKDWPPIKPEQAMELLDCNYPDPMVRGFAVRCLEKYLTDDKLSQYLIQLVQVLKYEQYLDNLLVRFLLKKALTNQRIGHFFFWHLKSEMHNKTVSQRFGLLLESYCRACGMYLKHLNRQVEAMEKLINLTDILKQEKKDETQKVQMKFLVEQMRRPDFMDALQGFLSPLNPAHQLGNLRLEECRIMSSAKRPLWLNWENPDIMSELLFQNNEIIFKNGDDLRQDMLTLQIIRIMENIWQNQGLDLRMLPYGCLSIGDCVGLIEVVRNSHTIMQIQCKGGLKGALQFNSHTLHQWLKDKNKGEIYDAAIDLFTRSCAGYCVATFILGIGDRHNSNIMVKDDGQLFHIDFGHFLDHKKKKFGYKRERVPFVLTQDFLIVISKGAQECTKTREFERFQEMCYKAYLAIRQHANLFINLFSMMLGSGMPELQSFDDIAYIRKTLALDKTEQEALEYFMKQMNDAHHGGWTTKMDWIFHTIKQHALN

In the case of `Cc1cc(C)c(CN2CCN(C(=O)CN[C@H]3CCN(S(=O)(=O)Cc4ccccc4)C3)CC2)c(C)c1`, the inhibition in experiment [1] came out at 1.39%; in experiment [3], 13.5%. Also, the result in experiment [2] was inactive. For the same compound, the IC50 in experiment [4] was determined as 3.3 µM.
`CN[C@@H]1C[C@H]2O[C@@](C)([C@@H]1OC)n1c3ccccc3c3c4c(c5c6ccccc6n2c5c31)C(=O)NC4` gave an inhibition in experiment [1] of 90.2%.
Regarding `O=C(CN[C@H]1CCN(S(=O)(=O)Cc2ccccc2)C1)N1CCN(Cc2c(F)cccc2Cl)CC1`, inhibition in experiment [4] was half-maximal at 65.8 µM (IC50).
Still for that read-out and setting: the figure for `O=C(CN[C@H]1CCN(S(=O)(=O)Cc2ccccc2)C1)N1CCN(Cc2cccc(F)c2)CC1` is 13.2 µM.
Consider `Oc1cccc(-c2nc(N3CCOCC3)c3oc4ncccc4c3n2)c1`, for which the inhibition in experiment [3] is 98.1%.
In turn, `O=C(CN[C@H]1CCN(S(=O)(=O)Cc2ccccc2)C1)N1CCN(Cc2ccc(Cl)cc2)CC1` gave an IC50 in experiment [4] of 9.2 µM.
As to `Cc1ccc(NC(=O)c2ccc(CN3CCN(C)CC3)cc2)cc1Nc1nccc(-c2cccnc2)n1` [IMATINIB], the IC50 in experiment [4] came to 0.58 µM.
Same read-out and setting: the result for `COc1cccc(CN2CCN(C(=O)CN[C@H]3CCN(S(=O)(=O)Cc4ccccc4)C3)CC2)c1` reads 60.8 µM; that for `O=C(CN[C@H]1CCN(S(=O)(=O)Cc2ccccc2)C1)N1CCN(Cc2ccccc2F)CC1`, 12.6 µM; that for `Cc1ccc(CN2CCN(C(=O)CN[C@H]3CCN(S(=O)(=O)Cc4ccccc4)C3)CC2)cc1`, 8.2 µM.
Still for that read-out and setting: the figure for `Cc1ccccc1CN1CCN(C(=O)CN[C@H]2CCN(S(=O)(=O)Cc3ccccc3)C2)CC1` is 10.2 µM; for `COc1cc(CN2CCN(C(=O)CN[C@H]3CCN(S(=O)(=O)Cc4ccccc4)C3)CC2)cc(OC)c1OC` it is 93 µM; for `Cc1cccc(CN2CCN(C(=O)CN[C@H]3CCN(S(=O)(=O)Cc4ccccc4)C3)CC2)c1` it is 11.3 µM.
The compound `O=C(CN[C@H]1CCN(S(=O)(=O)Cc2ccccc2)C1)N1CCN(Cc2ccc(F)cc2)CC1` registered an IC50 in experiment [4] of 14.3 µM.
Compound `O=C(CN[C@H]1CCN(S(=O)(=O)Cc2ccccc2)C1)N1CCN(Cc2cccc(Cl)c2)CC1` yielded a concentration for half-maximal inhibition (IC50) in experiment [4] of 8.6 µM.
The same measure, in the same setting: the figure for `O=C(CN[C@H]1CCN(S(=O)(=O)Cc2ccccc2)C1)N1CCN(Cc2ccccc2Cl)CC1` is 9 µM; for `O=C(CN[C@H]1CCN(S(=O)(=O)Cc2ccccc2)C1)N1CCN(Cc2ccccc2)CC1` it is 9.5 µM.
On the same count and under the same terms, the figure for `O=C(CN[C@H]1CCN(S(=O)(=O)Cc2ccccc2)C1)N1CCN(Cc2c(Cl)cccc2Cl)CC1` is 28.4 µM.
For the compound `O=C(CN[C@H]1CCN(S(=O)(=O)Cc2ccccc2)C1)N1CCN(Cc2cccc(C(F)(F)F)c2)CC1`, the results for the inhibition in experiment [1] and in experiment [3] were 4.49% and 12.1%, respectively. Further, the outcome in experiment [2] was inactive. Further, in experiment [4], the half-inhibitory concentration (IC50) was determined as 3.6 µM.
The matching figures for `O=C(CN[C@H]1CCN(S(=O)(=O)Cc2ccccc2)C1)N1CCN(Cc2ccc(Cl)cc2Cl)CC1`: 4.92%, 16.4%, “inactive” and 4.3 µM.
As for `COc1cc(CN2CCN(C(=O)CN[C@H]3CCN(S(=O)(=O)Cc4ccccc4)C3)CC2)cc(OC)c1`, the IC50 in experiment [4] was 33.8 µM.
Turning to `COc1ccc(CN2CCN(C(=O)CN[C@H]3CCN(S(=O)(=O)Cc4ccccc4)C3)CC2)cc1`, the IC50 in experiment [4] stood at 50.9 µM.

For the origin of these results see ChEMBL document CHEMBL1759999, “Exploration of (S)-3-aminopyrrolidine as a potentially interesting scaffold for discovery of novel Abl and PI3K dual inhibitors” (Eur J Med Chem, 2011).
